IMP-1 inh: blocks Pseudomonas aeruginosa IMP-1 metallo-beta-lactamase | inhibition, % at 5.6 µM | purified IMP-1, nitrocefin hydrolysis, epi-absorbance fluorescence | AID 1556 | 0.45% of 290,000 active;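 active means inhibition above the mean plus 3 SD of all compounds in the same screening run, cut at about 4.5% in these data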;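 further: 0% = IMP-1 with DMSO and 100% = DMSO wells lacking enzyme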
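Assay system: purified recombinant IMP-1 beta-lactamase. Input: IMP-1 0.2 nM before substrate addition. Buffer or medium: Zinc- and detergent-supplemented HEPES buffer, pH 7.1. Schedule: 25 °C, 15 min preincubation, 25 min reaction. Signal: Epi-absorbance fluorescence, 480 nm excitation, 530 nm emission. Evaluation: percent inhibition from optical density relative to buffer-blank wells.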
NALP1 yeast inh: blocks the NALP1 inflammasome reconstituted in yeast; S. cerevisiae NALP1/ASC/caspase-1 growth, X-gal OD620, 72 h; inhibition, % at 10 µM; 0.61% of 280,000 active; AID 2071; in the data active means inhibition mostly above about 24%, no sharp cut-off; inactive means mostly below about 32%
NALP3 yeast inh: blocks the NALP3 inflammasome reconstituted in yeast. Yeast reconstituted NLRP3/ASC/caspase-1, beta-gal luminescence, 24 h. inhibition, % at 10 µM. 0.39% of 330,000 active. AID 2825;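 active means inhibition of 50% or more; inactive means inhibition below 50%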;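 further: plate controls were induced DMSO wells for no effect and uninduced yeast grown without galactose for full effect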
VIM-2 inh: blocks Pseudomonas aeruginosa VIM-2 metallo-beta-lactamase; purified VIM-2, nitrocefin hydrolysis, epi-absorbance fluorescence; inhibition, % at 5.6 µM; 0.89% of 290,000 active; AID 1527;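 active means inhibition above the mean of all tested compounds plus 3 SD, cutoff set per screening run, cut at about 7.5% in these data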;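 further: red hydrolysis product quenches plate fluorescence so inhibitors raise well fluorescence; 0% = enzyme with DMSO and 100% = DMSO without enzyme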
PolyA inh: inhibitors of polyadenylation in S. cerevisiae. S. cerevisiae SKY197-pL101 polyadenylation reporter, beta-gal luminescence; efflux-impaired pdr1/pdr3 knockout yeast; score 100 = 6 SD above DMSO. activity score, % at 12 µM. 0.02% of 300,000 active;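 active means lowest replicate activity score at least 50, where 100 means six control SD above control mean; inconclusive means lowest score under 50 but half or more replicates reach 50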;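 further: yeast exposed to compound for 9 h at 30 °C; higher score means more reporter readthrough which indicates perturbed polyadenylation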
Mot1-301 SUMO: SUMOylation pathway inhibition by Mot1-301 growth rescue | 1% of 320,000 active | growth rescue, % at 18.8 µM | S. cerevisiae Mot1-301 growth rescue, ATP luminescence, 38.5C; percent above DMSO median, 100 means doubled;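 active means every valid replicate shows activation above 250% relative to neutral control wells; inactive means the rest, any valid replicate at or below 250%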;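 further: OY570 slx delta 5 strain wells were the positive control but not used for scaling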
Yeast Mot1 SUMO: SUMO pathway inhibitors in yeast Mot1-301 growth | shares compounds with Mot1-301 SUMO | S. cerevisiae Mot1-301 galactose growth, ATP luminescence, 24 h; -100 = growth of slx-deleted rescue strain | growth activity, percent, % at 42 µM | 2,300 tested, under 10 active | AID 493004;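 active means Signal drops as the depositor expects, and the fitted half-maximal dose is no more than ten times the top valid tested dose; inconclusive means Poor fit, or a flat curve whose signal drops by 30% to 70%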;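 further: more negative values mean stronger growth rescue toward the control strain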
* = called active by the depositor; u = inconclusive; x = no result given; + = active, no number; [ ] = dose if it differs, or a comment. The list is not random: actives were taken first. Their share in the collection is about 2.9%.

SMILES | IMP-1 inh | NALP1 yeast inh | NALP3 yeast inh | VIM-2 inh | PolyA inh | Mot1-301 SUMO | Yeast Mot1 SUMO
O=C(O)[C@H](Cc1c[nH]c2ccccc12)Nc1ncccc1[N+](=O)[O-] | -2 | -5 | 12 | -2 | -13 | 75 | x
CCN(CC)CC(=O)Nc1ccc(Oc2ccc(NC(=O)CN(CC)CC)cc2)cc1 | -2 | 19 | 16 | -1 | 4 | 371* | 1
O=C(CC1SC(=O)NC1=O)Nc1ccc(Cl)cc1 (stereo unspecified) | 1 | -9 | 7 | 0 | -12 | 52 | x
CS(=O)(=O)C1=NSC2=NC(=O)/C(=C\c3ccc(OS(=O)(=O)c4ccccc4)cc3)C(=N)N21 | -3 | 10 | 19 | -3 | -4 | 399* | 0
COc1ccccc1NC(=O)c1ccc(S(=O)(=O)N2CCCC(C)C2)cc1 (stereo unspecified) | -3 | 14 | 5 | 0 | 8 | 7 | x
CC(=O)c1ccc(N=C2SCCCN2C(=O)C2CCCC2)cc1 | -4 | 5 | 41 | -4 | -11 | 398* | 0
COc1ccc(-c2cc3cc4c(cc3cn2)OCO4)cc1 | x | x | 23 | x | x | 210 | x
Cc1nn(C)cc1C(C(=O)NC1CCCCC1)N(C(=O)Cn1nnc2ccccc21)c1ccc(F)cc1 (stereo unspecified) | -2 | 31 | 20 | -2 | 1 | 23 | x
COc1ccc(C2NC(=O)c3ccccc3O2)cc1 (stereo unspecified) | -3 | 5 | 20 | -1 | -10 | 529* | 0
CCC(C(=O)NCCN1CCOCC1)n1c2ccccc2c2nc(=O)cc(C)n21 (stereo unspecified) | -2 | 33 | 7 | -2 | -6 | -7 | x
O=C1c2nccnc2C(=O)N1c1ccc(C(F)(F)F)cc1 | -3 | -14 | 7 | -1 | 9 | 588* | -1
COc1ccccc1NC(=O)NC1(C)CCS(=O)(=O)C1 (stereo unspecified) | -3 | 7 | 15 | -5 | 17 | x | x
CS(=O)(=O)N(CC(=O)Nc1ccccc1C(=O)N1CCCC1)c1ccc2c(c1)OCO2 | -3 | 7 | 21 | -2 | -1 | 822* | 0
O=C(N/C(=C\c1cccs1)C(=O)N1CCOCC1)c1cccs1 | -2 | 1 | 19 | 0 | 18 | 7 | x
COc1c2ccoc2nc2c(OC)c(OC[C@@H](O)C(C)(C)O)ccc12 | x | x | 10 | x | x | 724* | -1
CC1=CC(C)(C)N(C(=O)CSc2nnc(C)s2)c2ccc(C)cc21 | -3 | 12 | 40 | -1 | -18 | 184 | x
O=C(COC(=O)c1ccc([N+](=O)[O-])o1)Nc1ncc(Cl)cc1Cl | x | x | -18 | x | x | 848* | -1
O=C(Nc1ccccc1)C(c1ccccc1)c1ccccc1 | 0 | 13 | -1 | -3 | -1 | 169 | x
CCCN(CCC)C(=O)CSc1ncccc1C(=O)O | -1 | 34 | 18 | -1 | 23 | 399* | 0
OC(c1ccccc1)(C1CCCCC1)C(CN1CCOCC1)c1ccccc1 (stereo unspecified) | -4 | 2 | 1 | -1 | 7 | 460* | 0
Cc1ccccc1NC(=O)CSc1ccc(-c2ccc(-n3cccn3)cc2)nn1 | x | x | 12 | x | 3 | -2 | x
COc1ccc(NC(=O)C2CCCN2C(=O)NC2CCCCC2)c(OC)c1 (stereo unspecified) | -1 | 0 | 19 | -4 | -11 | -1 | x
Nc1ccnc(=O)[nH]1 | x | x | 2 | x | 1 | 654* | 0
O=C(Oc1ccccc1N1C(=O)C2CC=CCC2C1=O)c1ccc(Br)cc1 (stereo unspecified) | -2 | 15 | -1 | 0 | -6 | 549* | 0
CCc1c(C(=O)N2CCN(c3ccccc3F)CC2)[nH]c(C)c1C(C)=O | -1 | 13 | 29 | -3 | 16 | + | 0
SMILES | IMP-1 inh | NALP1 yeast inh | NALP3 yeast inh | VIM-2 inh | PolyA inh | Mot1-301 SUMO | Yeast Mot1 SUMO
CC(C)C[C@@H](CN1C(N)=NC[C@@H]1C)NC(=O)CC12CC3CC(CC(C3)C1)C2 | x | x | 14 | x | x | -7 | x
CC1(C)CC(=O)C=C(OC(=O)c2ccc(Cl)cc2)C1 | -1 | 30 | 12 | -3 | -12 | 470* | 0
COc1ccc([N+](=O)[O-])cc1NC(=O)C1CCCN1S(=O)(=O)c1cccs1 (stereo unspecified) | x | x | 12 | x | 5 | 418* | 0
Cc1cc(C)cc(NC(=O)C2CCC(CNC(=O)[C@@H]3Cc4ccccc4CN3)CC2)c1 (stereo partly specified) | -1 | 11 | 16 | -2 | 10 | -11 | x
CCCn1c(SCC(=O)N2c3ccccc3CC2C)n[nH]c1=O (stereo unspecified) | x | x | 8 | x | x | x | x
CC(Oc1ccc([N+](=O)[O-])cc1)C(=O)NCCCN1CCOCC1 (stereo unspecified) | -5 | -4 | 10 | -4 | -4 | 505* | 0
COc1ccccc1NC(=O)COc1ccc(-c2nn(C)c(=O)c3ccccc23)cc1 | -1 | 2 | 19 | 6 | -1 | -18 | x
C=CCN1C(=O)/C(=C2/Sc3ccc(OC)cc3N2C)SC1=NCc1ccccc1 | -1 | -8 | 13 | -3 | -21 | 14 | x
OC1CN=C2CCCc3c2n(c2ccc(Cl)cc32)C1 (stereo unspecified) | -3 | 9 | 15 | -2 | 1 | 368* | 0
O=C(C1CCCN(S(=O)(=O)c2ccc(F)cc2)C1)N1CCCCCC1 (stereo unspecified) | -2 | 25 | -11 | -1 | -19 | 8 | x
Cc1cc(NC(=O)CC2CCCC2)ccc1Br | -2 | 22 | 47 | -5 | -14 | 386* | -1
CCCCn1c(N)c(N(Cc2ccccc2OC)C(=O)c2c(CC)noc2C)c(=O)[nH]c1=O | -3 | 11 | 13 | -2 | -28 | 395* | 1
Cc1nn(C)c(C)c1NC(=O)COc1ccc(F)cc1Br | x | x | 18 | x | x | -14 | x
O=C(CN1c2ccccc2Sc2ccccc21)N/N=C/c1ccc(Cl)cc1Cl | -2 | x | 20 | -2 | -4 | 453* | 1[21 µM]
COC(=O)c1sccc1NC(=O)C1C2C=CC(O2)C1C(=O)O (stereo unspecified) | -2 | 0 | -4 | -3 | 6 | -6 | x
O=C(NCc1ccccn1)C1CC(c2ccc(Cl)c(Cl)c2)=NO1 (stereo unspecified) | -3 | 17 | 23 | -4 | -2 | + | 0
Cc1ccc(NC(=O)CNCc2cccs2)cc1Br | 0 | 28 | 27 | 0 | -2 | -4 | x
Cc1c(C(=O)Nc2cccc([N+](=O)[O-])c2)sc2ncn(CC(=O)N3CCOCC3)c(=O)c12 | -1 | 15 | 0 | -1 | 2 | 4 | x
O=C(NCc1ccccc1Cl)[C@@H]1CCCN1S(=O)(=O)c1ccc(Cl)cc1 | x | x | 11 | x | x | 47 | x

Screening results deposited in PubChem BioAssay by several laboratories.
